For data set [1], the system named is Nucleic Acid. Kind of data set: Temperature (delta Tm) for DNA triplex to duplex and single stranded transitions [Poly(dT.dA.dT) to Poly(dA.dT) and Poly(dT)]. In kind it is nucleic-acid assay. The method, boiled down: (§1)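 Thermal melting in PIPES buffer (0.01 M PIPES, 0.001 M EDTA, 0.2 M NaCl, pH 7.0). Duplex poly(dA·dT) and triplex poly(dT·dA·dT) are formed by adding DNA stock to buffer. Compound is added at a molar ratio of 0.3 per nucleic acid base (saturating). ΔTm = Tm(complex) − Tm(free DNA), estimated error ±0.5 °C.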

Data set [2] concerns Nucleic Acid. The data set can be described thus: Temperature (delta Tm) for DNA duplex denaturation evaluated by thermal melting. In kind it is nucleic-acid assay. In short, it runs like this: as §1
A short description of data set [3]: PKa value of the N in quinoline ring is determined in 1-cm UV cell titreated with HCl or NaOH. In kind it is physicochemical. As to conditions: buffer. The method, boiled down: (§2)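 UV-monitored pH titration with HCl or NaOH. Sample is dihydrobromide salt or free base (0.01 mM) in nanopure water with NaCl (4 mM) and EDTA (0.1 mM). UV-vis spectra (220-450 nm) recorded after each addition. pH range spans at least 2 units either side of pKa, at least two points per pH unit. Absorbance at the wavelength of greatest change is normalized and plotted against pH.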

A short description of data set [4]: PKa value of the side chain terminal amino is determined in 1-cm UV cell titreated with HCl or NaOH. The class given is physicochemical. The following applies: buffer. In short, it runs like this: as §2

This note sets out measurements from ChEMBL document CHEMBL1129691, “Synthesis and structure-DNA binding relationship analysis of DNA triple-helix specific intercalators” (J Med Chem, 1996).

The structures appear in SMILES notation.

Consider `CN(C)CCNc1cc(-c2ccc3c(ccc4ccccc43)c2)nc2ccccc12`, for which the thermal shift (ΔTm) amounted to 35.3 °C with Nucleic Acid [1] and 5.2 °C with Nucleic Acid [2].

For `CNCCN(C)c1cc(-c2ccc3ccccc3c2)nc2ccccc12`, the values for the pKa in data set [3] and in data set [4] were 6.2 and more than 8, respectively. The figures for the thermal shift (ΔTm) with Nucleic Acid [1] and in the data set with Nucleic Acid [2] were 24.1 °C and 0.2 °C, respectively.

On to `CN1CCN(c2cc(-c3ccc4ccccc4c3)nc3ccccc23)CC1`, for which the pKa in data set [3] was 5.6; in data set [4], more than 8. The figures for the ΔTm with Nucleic Acid [1] and with Nucleic Acid [2] were 19.1 °C and 0.4 °C, respectively.

As for `CN(C)CCNc1cc(-c2ccc3c(c2)Nc2ccccc2S3)nc2ccccc12`, the results for the ΔTm with Nucleic Acid [1] and in the data set with Nucleic Acid [2] were 33.1 °C and 2.4 °C, respectively.

For `CN(C)CCNc1cc(-c2ccc3ccccc3c2)nc2ccccc12`, the pKa in data set [3] is 7.1; in data set [4], more than 8. The ΔTm in the data set with Nucleic Acid [1] amounted to 35.6 °C; in the data set on Nucleic Acid [2] it was 5.5 °C.

On to `Cc1ccc2cc(-c3cc(NCCN(C)C)c4ccccc4n3)ccc2c1`, for which the ΔTm in the data set on Nucleic Acid [1] stood at 32.9 °C; with Nucleic Acid [2], 2.2 °C.

`CNCCN(C)c1cc(-c2ccc3c(c2)Nc2ccccc2S3)nc2ccccc12`: the values for the ΔTm in the data set with Nucleic Acid [1] and with Nucleic Acid [2] were 20.8 °C and 1.5 °C, respectively.

With `CN1CCN(c2cc(-c3ccccc3)nc3ccccc23)CC1`, the ΔTm with Nucleic Acid [1] was determined as 3.2 °C; in the data set with Nucleic Acid [2], 0 °C.

In the case of `CN(C)CCNc1cc(-c2ccccc2)nc2ccccc12`, the ΔTm with Nucleic Acid [1] came out at 11.9 °C; in the data set on Nucleic Acid [2] it was 0.3 °C.

`CN(C)CCNc1cc(-c2cccc3ccccc23)nc2ccccc12`: the ΔTm in the data set on Nucleic Acid [1] came out at 1.9 °C; with Nucleic Acid [2] it was 0.1 °C.

Turning to `CN(C)CCNc1cc(-c2cccs2)nc2ccccc12`, the ΔTm in the data set with Nucleic Acid [1] is 9.4 °C; in the data set with Nucleic Acid [2] it was 0.7 °C.

Regarding `CN(C)CCSc1cc(-c2ccc3ccccc3c2)nc2ccccc12`, the pKa in data set [3] is 4.4; in data set [4], more than 8. The ΔTm came to 18.6 °C in the data set on Nucleic Acid [1] and 0.2 °C in the data set on Nucleic Acid [2].

Regarding `CN(C)CCN(C)C(=O)c1cc(-c2ccc3ccccc3c2)nc2ccccc12`, the ΔTm came to 2.1 °C with Nucleic Acid [1] and 0 °C in the data set on Nucleic Acid [2].

On to `Cc1ccc2cc(-c3cc(N4CCN(C)CC4)c4ccccc4n3)ccc2c1`, for which the ΔTm in the data set on Nucleic Acid [1] was found to be 15.5 °C; in the data set with Nucleic Acid [2], 0.4 °C.

With `CN(C)CCN(C)c1cc(-c2cccs2)nc2ccccc12`, the figures for the ΔTm with Nucleic Acid [1] and in the data set on Nucleic Acid [2] were 3 °C and 0 °C, respectively.

In the case of `Cc1ccc2cc(-c3cc(N(C)CCN(C)C)c4ccccc4n3)ccc2c1`, the ΔTm in the data set on Nucleic Acid [1] was 19 °C; with Nucleic Acid [2], 0.4 °C.

On to `CN1CCN(c2cc(-c3ccc4c(ccc5ccccc54)c3)nc3ccccc23)CC1`, for which the ΔTm worked out at 18.6 °C in the data set on Nucleic Acid [1] and 0.3 °C with Nucleic Acid [2].

As to `CNCCN(C)c1cc(-c2ccc3cc(C)ccc3c2)nc2ccccc12`, the figures for the ΔTm in the data set with Nucleic Acid [1] and with Nucleic Acid [2] were 23 °C and 0.5 °C, respectively.

The term ΔTm denotes the change in melting temperature against a reference sample. By pKa is commonly meant the negative logarithm of the acid dissociation constant. Read a high pKa as a weaker acid or stronger base.
